Only some compounds are listed: those with a hit (about 11% of all), similar ones and a draw of the others.
D1 mod = D1 dopamine receptor (human) allosteric modulation; B-score at 10 µM; P21728; actives 5.9% (n = 58,000); HEK293 D1, CRE-luciferase, dopamine EC30 potentiation; actives deviate in either direction;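 active = luminescence count or its row- and column-corrected plate score outside the 99.7% band of the plate's sample wells, on either side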
Target sequence (P21728 whole entry, looked up): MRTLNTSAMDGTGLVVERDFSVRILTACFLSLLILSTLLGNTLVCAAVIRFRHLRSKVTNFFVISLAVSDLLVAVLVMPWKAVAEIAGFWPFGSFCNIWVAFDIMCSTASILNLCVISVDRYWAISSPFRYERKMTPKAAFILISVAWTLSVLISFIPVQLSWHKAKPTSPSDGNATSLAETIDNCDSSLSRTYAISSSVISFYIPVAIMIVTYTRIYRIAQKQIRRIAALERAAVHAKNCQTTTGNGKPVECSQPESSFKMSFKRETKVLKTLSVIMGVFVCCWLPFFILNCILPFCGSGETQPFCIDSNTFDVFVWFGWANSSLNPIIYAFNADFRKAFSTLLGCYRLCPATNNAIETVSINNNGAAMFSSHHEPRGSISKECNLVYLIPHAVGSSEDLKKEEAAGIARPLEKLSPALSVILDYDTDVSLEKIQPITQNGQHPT
S1P3 agonist = S1P3 (human) receptor agonism | actives 0.1% (n = 60,000) | S1P3 NFAT-BLA reporter cells, FRET ratio; relative to 1 µM S1P, basal subtracted | Q99500 | AID 373 | activation, % at 4.5 µM;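 active = activation above the screen-wide mean plus 3 SD, cut at about 4.5% in these data, passing the limit was not always enough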
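Measure – % activation relative to 1 µM S1P (100%), per plate · System – stable CHO line with human S1P3, Gα16, NFAT-BLA reporter · Timing – cells plated overnight, compound 4 h 37 °C, substrate 2 h RT · Technique – fluorescent BLA substrate, ex 405 nm, em 460/535 nm ratio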
S1P1 ag pot = agonists and agonism potentiators of human S1P1 receptor | AID 449 | S1P1 CRE-bla cells, forskolin, beta-lactamase FRET, potentiator mode; S1P1 agonist co-added at EC20, 2 nM; 100% = saturating reference agonist, 0% = basal | actives 0.57% (n = 56,000) | activation, % at 9.5 µM | P21453;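 active = activation above a cutoff set at the mean activation of all tested compounds plus 3 SD, cut at about 54% in these data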;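 also: forskolin at 4 µM as EC80 and the EC20 agonist is SEW2871; 100% = SEW2871 at its EC100 plus forskolin at EC80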
M1 agonist = activates the M1 muscarinic receptor; actives 3% (n = 64,000); CHO-M1 cells, Fluo-4 calcium fluorescence, agonist mode; stronger effect = higher value; B-score at 10 µM;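 active = fluorescence rise, raw or as B-score row- and column-corrected plate score, outside the 99.7% band of its plate's samples, either direction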
M1 antagonist = antagonists of rat M1 muscarinic receptor; P08482; CHO-M1 cells, Fluo-4 calcium, ACh EC80 antagonist mode; stronger effect = lower value; B-score at 10 µM; actives 3.4% (n = 64,000);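 active = calcium fluorescence response, raw or row-and-column corrected B-score, differing from the plate sample mean either way at a set confidence level, mostly lower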
* marks the source's active call; other numbers are inactive results.

For Cc1cc(NC(=O)c2ccccc2)sc1C the results were D1 mod -2.9*, S1P3 agonist 0, S1P1 ag pot -8, M1 agonist 0.0038 and M1 antagonist -0.006.
Screening COC(=O)c1ccc(Cl)c(NC(=O)CN(c2ccc3c(c2)OCO3)S(C)(=O)=O)c1 returned D1 mod -0.45, S1P3 agonist 0, M1 agonist -0.79 and M1 antagonist 0.0044.
Screening CC(C)c1ccc2oc(-c3ccc(N)cc3)nc2c1 returned D1 mod -6*, S1P3 agonist -2, S1P1 ag pot 54*, M1 agonist -0.24 and M1 antagonist -0.012.
`CCC1Sc2ccccc2N(CC(=O)NCc2ccc3c(c2)OCO3)C1=O` (centres undefined) gave D1 mod -2.6*, S1P3 agonist 0, S1P1 ag pot 5, M1 agonist 3.6 and M1 antagonist -1.2.
Cc1cc(Nc2nc3c(c(=O)n(C)c(=O)n3C)n2C)n(-c2ccccc2)n1 was read as D1 mod -0.26, S1P3 agonist 0, S1P1 ag pot -11, M1 agonist -0.47 and M1 antagonist 0.78.
`Cc1nnc(NC(=O)c2sc3ccccc3c2Cl)s1` gave D1 mod -6.4*, S1P3 agonist 0, S1P1 ag pot 20, M1 agonist -0.34 and M1 antagonist 0.5.
For CCOC(=O)C1CCCN(C(=O)c2cn(C)c3ccc(S(=O)(=O)N(C)C)cc3c2=O)C1 (centres undefined) the results were D1 mod 0.83, S1P3 agonist 0, S1P1 ag pot -22, M1 agonist 0.22 and M1 antagonist 0.97*.
`Cc1ccccc1NC(=O)C1CCC(C)(C(=O)O)C1(C)C` (centres undefined) gave D1 mod 0.45, S1P3 agonist -2, S1P1 ag pot 0, M1 agonist 0.21 and M1 antagonist 0.17.
For CCOC(=O)COc1ccc2cc(C(=O)OCC)c(=O)oc2c1 the results were D1 mod 0.33, S1P3 agonist 0, S1P1 ag pot -10, M1 agonist -0.32 and M1 antagonist 0.12.
For O=C(Nn1c(-c2ccccc2)nc2ccccc2c1=O)C1CCC1 the results were D1 mod -0.14, S1P3 agonist 0, S1P1 ag pot 2, M1 agonist -0.18 and M1 antagonist 0.091.
Screening O=C(Nc1ccc(Oc2ccccc2)cc1)c1cnc2n(c1=O)CCS2 returned D1 mod -1.6, S1P3 agonist -1, S1P1 ag pot 94*, M1 agonist 0.24 and M1 antagonist -0.83.
For Cc1cccc(C)c1NC(=O)CSc1nnc(Cn2nnc(-c3ccccc3)n2)n1-c1ccccc1 the results were D1 mod 0.35, S1P3 agonist -2, S1P1 ag pot 1, M1 agonist 0.28 and M1 antagonist -0.11.
For CCOC(=O)C1(c2nc(N)cs2)COC(=O)C1 (centres undefined) the results were S1P3 agonist -1, S1P1 ag pot 13, M1 agonist -0.13 and M1 antagonist 1.2.
For O=C(COc1ccc(Cl)cc1Cl)Nc1ccccn1 the results were D1 mod -4.5*, S1P3 agonist 0, M1 agonist -0.89 and M1 antagonist -0.19.
For CCOC(=O)C(CO)(NC(C)=O)C(=O)OCC the results were D1 mod 0.16, S1P3 agonist 0, S1P1 ag pot -4, M1 agonist -0.33 and M1 antagonist 1.3*.
O=C(O)c1[nH]c2ccc(Cl)cc2c1CC(=O)N1CCN(C(=O)c2ccco2)CC1 was read as D1 mod -0.028, S1P3 agonist 0, S1P1 ag pot -28, M1 agonist -0.6 and M1 antagonist -1.2.
`O=C(/C=C/Nc1ccccc1Br)c1ccccn1` gave D1 mod -8.1*, M1 agonist -0.0025 and M1 antagonist 0.054.
`C=CCN1C(=O)C2(/C(=C(\O)c3ccc4c(c3)OCCO4)C(=O)C(=O)N2CCCOC)c2ccccc21` (centres undefined) gave D1 mod -1.7, S1P3 agonist -2, S1P1 ag pot -5, M1 agonist -0.32 and M1 antagonist -0.16.
Cc1onc(-c2ccccc2Cl)c1C(=O)N1CCN(c2ccccc2)CC1 was read as D1 mod -2.4*, S1P3 agonist -1, S1P1 ag pot -4, M1 agonist -0.25 and M1 antagonist -0.0002.
`COc1cc(C(C)=O)ccc1OCC(=O)c1cc(C)n(C2CC2)c1C` gave D1 mod -1.2, S1P3 agonist 0, S1P1 ag pot 14, M1 agonist -0.56 and M1 antagonist 0.68.
For COc1ccc2nc(NCc3ccccc3)[nH]c2c1 the results were D1 mod -4.1*, S1P3 agonist 0, S1P1 ag pot -20, M1 agonist -0.13 and M1 antagonist 0.15.

Screens from PubChem.
